Measured values taken from the RNAGym collection of RNA variant scans (doi:10.1126/science.aae0568).
Variants at the floor of the assay were thinned out.

B1: tRNA (parent)
chain: GUUCCGUUGGCGUAAUGGUAACGCGUCUCCCUCCUAAGGAGAAGACUGCGGGUUCGAGUCCCGUACGGAACG

Variants of: B1
Assay: yeast fitness relative to wild type (ratio to wild type); higher = fitter; tRNA-Arg(CCU), competitive growth, 37 C, YPD
In short: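 Genotype frequency changes were the basis for Darwinian fitness relative to wild type. The frequencies came from 100-nucleotide paired-end sequencing of gene amplicons from the start population and each end population of pooled yeast strains with tRNA-Arg(CCU) gene variants at the native locus. Competition ran in YPD at 37°C for 24 hours in six replicates, genotypes needed ≥ 100 starting reads, and estimates < 0.5 were set to 0.5.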

Variant	yeast fitness
GUUCCGUUGGCGUAAUGGUAACGCGUCUCCCUCCUAUCGAGAAGACUGCGGGUUCGAGUCCCGUCCGGAACG [A37U G38C A65C]	≤ 0.5
GUUCCGUUGGCGUAAUGGUAACGCGUCUCCCUCCUAUGGAGAAAACUGCGGGUUCGCGUCGCGUACGGAACG [A37U G44A A57C C61G]	0.625
GUUCCGUUGGCGUAAUGGUAACGCGUCUCCCUCCUAAAGUGAAGACUGCCGGUUCGAGUGCCGUACAGACCG [G38A A40U G50C C60G G67A A70C]	≤ 0.5
GUUCCGUUGGCGUAAUGGUAACGCGUCUCCCUCCUAUGGAGAAGACUGCGGGUUCGAGUCCCGUGAGGAACG [A37U A65G C66A]	≤ 0.5
GUUCCGUUGGCGUAAUGGUAACGCGUCUCCCUCCUAUGGAGAAGACUGCGGGUUUGAGUCCCGUUCGGAACG [A37U C55U A65U]	≤ 0.5
GUUCCGUUGGCGUAAUGGUAACGCGUCUCCCUCCUAUGGAGAAGACUGCGGGGUGGAGUCCAGUACGGAACG [A37U U53G C55G C62A]	0.744
GUUCCGUUGGCGUAAUGGUAACGCGUCUCCCUCCUAUGGAGGAGACUGCGGGUUCGAGUCCCGUACGGAACG [A37U A42G]	0.588
GUUCCGUUGGCGUAAUGGUAACGCGUCUCCCUCCUAUGGAGCAGACUGCGGGUUCGAGUCCCGUACGGAACG [A37U A42C]	0.698
GUUCCGUUGGCGUAAUGGUAACGCGUCUCCCUCCUAAAGAGAGGAUUGUGGGUUCGAGUCCCGUACGGAACG [G38A A43G C46U C49U]	0.611
GUUCCGUUGGCGUAAUGGUAACGCGUCUCCCUCCUAUGGAGAAGACUGCGGGUUCGAGGUCCGUACGGAACG [A37U U59G C60U]	≤ 0.5
GUUCCGUUGGCGUAAUGGUAACGCGUCUCCCUCCUAUGGAGAAGACUGCAGGUUCGAGUCCCGUACGGUACG [A37U G50A A69U]	0.805
GUUCCGUUGGCGUAAUGGUAACGCGUCUCCCUCCUAGGGAGAAGACUGCGGGGUCGAGUCCCGUACGGAACG [A37G U53G]	≤ 0.5
GUUCCGUUGGCGUAAUGGUAACGCGUCUCCCUCCUAGGGAGAAGACUGCGGGCUCGAGUCCCGUACGGAACG [A37G U53C]	0.553
GUUCCGUUGGCGUAAUGGUAACGCGUCUCCCUCCUAAAGCGAAGACUGCGGGCUCGAGUCCCGUACGGAACG [G38A A40C U53C]	0.538
GUUCCGUUGGCGUAAUGGUAACGCGUCUCCCUCCUAUGGAGAAGACUGAGGGUUCGAGUCCCGUAUGGAACG [A37U C49A C66U]	≤ 0.5
GUUCCGUUGGCGUAAUGGUAACGCGUCUCCCUCCUAUGCAGAAGACUACGGGGUCGAGUCCCGUACGGAACG [A37U G39C G48A U53G]	≤ 0.5
GUUCCGUUGGCGUAAUGGUAACGCGUCUCCCUCCUAUGGAGAAGUCUGCGGGUUCGAGUCCCGUGCGGAACG [A37U A45U A65G]	≤ 0.5
GUUCCGUUGGCGUAAUGGUAACGCGUCUCCCUCCUAAAGUGAAGACUGCGGGUUCGAGUCCCGUGCGGAACG [G38A A40U A65G]	≤ 0.5
GUUCCGUUGGCGUAAUGGUAACGCGUCUCCCUCCUAGGGAGAAGACUGCGGGUUCGAGGCCCGUACGGAACG [A37G U59G]	0.75

Variant	yeast fitness
GUUCCGUUGGCGUAAUGGUAACGCGUCUCCCUCCUAGGGAGAAGACCGCGGGUUCGAGUCCCGUACGGAACG [A37G U47C]	0.744
GUUCCGUUGGCGUAAUGGUAACGCGUCUCCCUCCUAAAGAGAUGACUGCGGGUACGAGUCCCGUACGGAACG [G38A A43U U54A]	≤ 0.5
GUUCCGUUGGCGUAAUGGUAACGCGUCUCCCUCCUAUGGAGCAGACUGCGGGUUCGAGUCCCGUACGGCACG [A37U A42C A69C]	≤ 0.5
GUUCCGUUGGCGUAAUGGUAACGCGUCUCCCUCCUAUGGAGCAGACUCCGGGUUCGAGUCCCGUACGGAUCG [A37U A42C G48C A70U]	≤ 0.5
GUUCCGUUGGCGUAAUGGUAACGCGUCUCCCUCCUAUGGAGAAGACAGCGGUUUCGAGUCCCGUACGGAACG [A37U U47A G52U]	≤ 0.5
GUUCCGUUGGCGUAAUGGUAACGCGUCUCCCUCCUAUGGAGUAGACUGCGGGUUCGAGUCCCGUCCGGAACG [A37U A42U A65C]	≤ 0.5
GUUCCGUUGGCGUAAUGGUAACGCGUCUCCCUCCUAGGGAGAAGACUGCGCGUUCGAGUCCCGUACGGAUCG [A37G G51C A70U]	≤ 0.5
GUUCCGUUGGCGUAAUGGUAACGCGUCUCCCUCCUAUGGAGAAGUCUGCGGGUUCGAGUCCCGUACGGAACG [A37U A45U]	0.64
GUUCCGUUGGCGUAAUGGUAACGCGUCUCCCUCCUAUGGAGAAGCAUGCGGGUUCGAGUCCCGUACGGAACG [A37U A45C C46A]	0.598
GUUCCGUUGGCGUAAUGGUAACGCGUCUCCCUCCUAGGGAGAAGACUGCAGGUUCGAGUCCCGUACGGAACG [A37G G50A]	0.842
GUUCCGUUGGCGUAAUGGUAACGCGUCUCCCUCCUAUGGAGAAGACUGCGGGUUCGAGUCCCGUAUGGAACG [A37U C66U]	0.627
GUUCCGUUGGCGUAAUGGUAACGCGUCUCCCUCCUAUGGAGAAGACUGUGGGUUCGAGUCCCGUACGGAACG [A37U C49U]	0.68
GUUCCGUUGGCGUAAUGGUAACGCGUCUCCCUCCUAUGGAGAAGACUGCGGGUUCGAGUCCAGUACGGAACG [A37U C62A]	0.523
GUUCCGUUGGCGUAAUGGUAACGCGUCUCCCUCCUAUGGAGAAGACUGUGGGUUCGAGUCCCGCACGGAACG [A37U C49U U64C]	0.545
GUUCCGUUGGCGUAAUGGUAACGCGUCUCCCUCCUAAAGAGAUGACUGCGGGUUCAAGUCCCAUACGGAACG [G38A A43U G56A G63A]	≤ 0.5
GUUCCGUUGGCGUAAUGGUAACGCGUCUCCCUCCUAUGGACAAGAGUGCGGGUUCGAGUCCCGUACGGAACG [A37U G41C C46G]	≤ 0.5
GUUCCGUUGGCGUAAUGGUAACGCGUCUCCCUCCUAUGGAGAAGACUGCGGGUUCGAGUCCCGUGCGGAACG [A37U A65G]	0.651
GUUCCGUUGGCGUAAUGGUAACGCGUCUCCCUCCUAGGGAGAAGACUGCGGCUUCGAGUCCCGUACGGAUCG [A37G G52C A70U]	0.552
